In ChEMBL document CHEMBL3098105, “7,7'-Diazaindirubin--a small molecule inhibitor of casein kinase 2 in vitro and in cells” (Bioorg Med Chem, 2014):
The source made the active and inactive calls. The calls are words filed in the database; no cut-off is given here.

Key:
[1] = target: Serine/threonine-protein kinase Chk2 (Homo sapiens) (UniProt O96017); test: Inhibition of CHK2 (unknown origin) assessed as residual activity at 1 uM relative to control
[2] = target: Ribosomal protein S6 kinase alpha-4 (Homo sapiens) (UniProt O75676); test: Inhibition of human MSK2 assessed as residual activity at 1 uM relative to control
[3] = target: Glycogen synthase kinase-3 alpha (Homo sapiens) (UniProt P49840); test: Inhibition of human GSK3alpha assessed as residual activity at 1 uM relative to control
Glycogen synthase kinase-3 alpha (Homo sapiens), sequence (P49840 2-483 limits assumed): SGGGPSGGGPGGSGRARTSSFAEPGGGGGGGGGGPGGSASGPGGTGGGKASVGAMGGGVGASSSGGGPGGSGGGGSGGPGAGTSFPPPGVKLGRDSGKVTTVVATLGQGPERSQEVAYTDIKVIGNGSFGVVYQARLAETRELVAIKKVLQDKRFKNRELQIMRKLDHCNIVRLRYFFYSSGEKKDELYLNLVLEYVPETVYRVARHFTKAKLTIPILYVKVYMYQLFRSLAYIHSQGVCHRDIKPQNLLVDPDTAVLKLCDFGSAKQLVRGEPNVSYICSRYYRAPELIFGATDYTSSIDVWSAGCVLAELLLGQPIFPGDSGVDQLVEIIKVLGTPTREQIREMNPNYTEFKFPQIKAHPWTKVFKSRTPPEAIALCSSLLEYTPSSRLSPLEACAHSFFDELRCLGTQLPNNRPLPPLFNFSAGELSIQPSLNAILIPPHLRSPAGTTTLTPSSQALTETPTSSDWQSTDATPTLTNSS

LOX IMVI = test: Antiproliferative activity against human LOXIMVI cells after 3 days by sulforhodamine B assay; type: functional; settings: 72 h
Method in brief: (§1)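 Tested in the NCI 60 cell line panel. GI50 is the concentration giving 50% inhibition of cell growth, and values are the mean of two series of tests.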

[4] = target: SRSF protein kinase 1 (Homo sapiens) (UniProt Q96SB4); test: Inhibition of human SRPK1 assessed as residual activity at 1 uM relative to control
[5] = target: Calcium/calmodulin-dependent protein kinase type II subunit beta (Homo sapiens) (UniProt Q13554); test: Inhibition of human CaMK2beta assessed as residual activity at 1 uM relative to control
[6] = target: Vascular endothelial growth factor receptor 3 (Homo sapiens) (UniProt P35916); test: Inhibition of VEGF-R3 (unknown origin) assessed as residual activity at 10 uM relative to control
Vascular endothelial growth factor receptor 3 (Homo sapiens), sequence (P35916 whole entry): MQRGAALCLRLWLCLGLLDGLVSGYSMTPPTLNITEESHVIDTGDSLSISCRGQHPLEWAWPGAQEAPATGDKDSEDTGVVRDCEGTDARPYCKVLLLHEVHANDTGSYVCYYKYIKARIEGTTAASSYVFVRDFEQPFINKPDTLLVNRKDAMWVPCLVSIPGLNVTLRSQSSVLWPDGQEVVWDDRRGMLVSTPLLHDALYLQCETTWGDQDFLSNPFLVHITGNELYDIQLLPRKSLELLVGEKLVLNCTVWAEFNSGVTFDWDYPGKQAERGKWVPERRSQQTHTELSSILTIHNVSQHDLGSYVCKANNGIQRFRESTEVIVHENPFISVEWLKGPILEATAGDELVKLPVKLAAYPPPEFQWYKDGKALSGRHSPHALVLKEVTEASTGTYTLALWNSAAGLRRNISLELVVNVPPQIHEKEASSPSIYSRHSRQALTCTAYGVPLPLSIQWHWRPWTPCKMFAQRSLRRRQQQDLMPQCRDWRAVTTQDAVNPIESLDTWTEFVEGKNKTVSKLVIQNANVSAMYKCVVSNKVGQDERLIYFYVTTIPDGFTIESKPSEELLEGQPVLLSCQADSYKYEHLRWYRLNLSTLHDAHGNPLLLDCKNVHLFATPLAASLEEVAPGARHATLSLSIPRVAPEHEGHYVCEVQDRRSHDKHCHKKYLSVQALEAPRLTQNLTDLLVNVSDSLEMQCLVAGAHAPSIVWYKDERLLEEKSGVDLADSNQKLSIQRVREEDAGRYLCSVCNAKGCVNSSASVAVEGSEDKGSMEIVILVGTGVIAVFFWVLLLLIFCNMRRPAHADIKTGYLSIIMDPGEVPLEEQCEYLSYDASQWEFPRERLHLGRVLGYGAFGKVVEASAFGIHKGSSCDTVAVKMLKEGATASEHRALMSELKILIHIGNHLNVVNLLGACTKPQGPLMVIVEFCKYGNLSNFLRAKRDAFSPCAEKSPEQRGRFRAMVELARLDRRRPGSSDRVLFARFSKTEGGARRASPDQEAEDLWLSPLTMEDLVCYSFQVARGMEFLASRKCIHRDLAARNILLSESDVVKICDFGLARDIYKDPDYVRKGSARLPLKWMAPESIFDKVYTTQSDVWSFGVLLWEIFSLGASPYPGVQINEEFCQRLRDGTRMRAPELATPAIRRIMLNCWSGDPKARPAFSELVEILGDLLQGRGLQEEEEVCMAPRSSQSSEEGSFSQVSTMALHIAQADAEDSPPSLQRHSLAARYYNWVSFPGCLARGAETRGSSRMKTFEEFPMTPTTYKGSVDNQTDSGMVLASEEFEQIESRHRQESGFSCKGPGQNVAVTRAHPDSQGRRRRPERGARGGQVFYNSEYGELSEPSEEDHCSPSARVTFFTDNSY

[7] = target: Serine/threonine-protein kinase ULK2 (Homo sapiens) (UniProt Q8IYT8); test: Inhibition of human ULK2 assessed as residual activity at 1 uM relative to control
Serine/threonine-protein kinase ULK2 (Homo sapiens), sequence (Q8IYT8 whole entry): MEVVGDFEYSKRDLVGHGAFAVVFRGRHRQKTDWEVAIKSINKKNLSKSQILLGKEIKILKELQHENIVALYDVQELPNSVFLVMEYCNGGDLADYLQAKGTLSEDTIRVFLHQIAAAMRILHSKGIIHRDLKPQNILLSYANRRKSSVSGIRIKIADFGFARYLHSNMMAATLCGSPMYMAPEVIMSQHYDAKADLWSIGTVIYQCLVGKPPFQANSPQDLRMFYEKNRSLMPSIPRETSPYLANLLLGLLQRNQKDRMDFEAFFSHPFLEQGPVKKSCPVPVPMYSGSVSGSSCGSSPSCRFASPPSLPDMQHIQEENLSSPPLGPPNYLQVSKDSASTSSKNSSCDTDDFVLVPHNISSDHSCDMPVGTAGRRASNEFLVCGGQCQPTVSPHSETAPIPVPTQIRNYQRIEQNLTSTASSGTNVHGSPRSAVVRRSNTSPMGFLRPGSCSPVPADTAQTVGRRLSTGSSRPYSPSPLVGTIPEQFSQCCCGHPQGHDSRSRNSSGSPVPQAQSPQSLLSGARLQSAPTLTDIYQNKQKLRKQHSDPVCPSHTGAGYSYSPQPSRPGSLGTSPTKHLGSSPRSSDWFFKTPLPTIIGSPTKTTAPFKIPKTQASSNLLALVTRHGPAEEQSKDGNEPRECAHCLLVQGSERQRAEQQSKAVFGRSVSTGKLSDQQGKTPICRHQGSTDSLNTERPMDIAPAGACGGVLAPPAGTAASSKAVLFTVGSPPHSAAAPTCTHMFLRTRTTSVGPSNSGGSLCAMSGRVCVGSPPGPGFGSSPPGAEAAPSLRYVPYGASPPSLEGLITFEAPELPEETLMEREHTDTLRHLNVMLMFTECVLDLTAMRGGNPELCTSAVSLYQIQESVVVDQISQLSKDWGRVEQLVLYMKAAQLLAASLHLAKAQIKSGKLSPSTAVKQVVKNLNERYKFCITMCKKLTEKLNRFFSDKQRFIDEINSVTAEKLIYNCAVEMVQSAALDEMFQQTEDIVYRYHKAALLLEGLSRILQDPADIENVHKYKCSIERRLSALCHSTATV

[8] = target: Mitogen-activated protein kinase 8 (Homo sapiens) (UniProt P45983); test: Inhibition of human JNK1alpha1 assessed as residual activity at 1 uM relative to control
[9] = target: Mitogen-activated protein kinase kinase kinase 7 (Homo sapiens) (UniProt O43318); test: Inhibition of human TAK1 assessed as residual activity at 1 uM relative to control
Mitogen-activated protein kinase kinase kinase 7 (Homo sapiens), sequence (O43318 whole entry): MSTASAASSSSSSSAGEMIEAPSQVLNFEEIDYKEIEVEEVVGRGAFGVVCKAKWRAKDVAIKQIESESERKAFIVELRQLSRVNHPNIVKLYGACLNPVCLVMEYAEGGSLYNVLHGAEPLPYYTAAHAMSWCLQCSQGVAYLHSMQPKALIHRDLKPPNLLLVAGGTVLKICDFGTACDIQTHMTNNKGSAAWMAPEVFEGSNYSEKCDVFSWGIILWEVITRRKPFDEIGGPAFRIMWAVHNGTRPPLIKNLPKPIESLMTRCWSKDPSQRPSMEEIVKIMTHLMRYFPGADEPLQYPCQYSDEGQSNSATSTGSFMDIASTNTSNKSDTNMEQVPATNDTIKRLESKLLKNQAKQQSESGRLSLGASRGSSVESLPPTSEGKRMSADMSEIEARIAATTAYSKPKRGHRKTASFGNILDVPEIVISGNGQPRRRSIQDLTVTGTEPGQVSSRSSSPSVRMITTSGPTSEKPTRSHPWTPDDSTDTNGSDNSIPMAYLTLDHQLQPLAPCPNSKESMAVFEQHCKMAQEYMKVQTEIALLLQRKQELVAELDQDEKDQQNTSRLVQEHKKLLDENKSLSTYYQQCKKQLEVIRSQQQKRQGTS

[10] = target: Tyrosine-protein kinase ABL1 (Homo sapiens) (UniProt P00519); test: Inhibition of human Abl assessed as residual activity at 1 uM relative to control
[11] = target: Serine/threonine-protein kinase D1 (Homo sapiens) (UniProt Q15139); test: Inhibition of human PKCmu assessed as residual activity at 1 uM relative to control
[12] = target: SRSF protein kinase 3 (Homo sapiens) (UniProt Q9UPE1); test: Inhibition of human MSSK1 assessed as residual activity at 1 uM relative to control
SRSF protein kinase 3 (Homo sapiens), sequence (Q9UPE1 whole entry): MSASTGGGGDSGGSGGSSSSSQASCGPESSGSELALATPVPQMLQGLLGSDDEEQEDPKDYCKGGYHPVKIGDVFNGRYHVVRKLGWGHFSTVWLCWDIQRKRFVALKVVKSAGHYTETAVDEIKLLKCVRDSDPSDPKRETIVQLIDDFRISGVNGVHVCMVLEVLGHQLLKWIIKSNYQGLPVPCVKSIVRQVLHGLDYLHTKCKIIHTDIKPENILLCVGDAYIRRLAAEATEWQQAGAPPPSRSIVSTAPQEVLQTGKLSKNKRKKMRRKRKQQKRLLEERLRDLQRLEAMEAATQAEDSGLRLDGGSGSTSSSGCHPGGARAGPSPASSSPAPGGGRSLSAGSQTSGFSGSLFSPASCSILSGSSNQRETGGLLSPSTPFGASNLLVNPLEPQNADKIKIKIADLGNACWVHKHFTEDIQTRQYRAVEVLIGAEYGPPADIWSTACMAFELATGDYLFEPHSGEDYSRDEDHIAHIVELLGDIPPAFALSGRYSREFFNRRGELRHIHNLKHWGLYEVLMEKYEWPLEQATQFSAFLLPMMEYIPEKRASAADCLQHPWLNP

[13] = target: T1, Casein kinase II (Homo sapiens) (UniProt P67870+P68400+P19784); test: Inhibition of CK2 in human MCF7 cells assessed as time of delay for GSK3beta phosphorylation at Ser9 at 1 uM by Western blot analysis; type: cell-based
Method in brief: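 MCF7 cells were grown at 37 °C and 5% CO2 in DMEM with 10% heat-inactivated FBS and penicillin/streptomycin. Cells were exposed to 1 µM for the indicated times, with DMSO as the untreated control. Extracts were made in urea lysis buffer, and 20–40 µg protein was run on 10% SDS–PAGE. Blots were probed with primary antibodies (1:1000, overnight, 4 °C) and read by ECL, with β-actin as loading control.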

[14] = target: Proto-oncogene tyrosine-protein kinase Src (Homo sapiens) (UniProt P12931); test: Inhibition of SRC (unknown origin) assessed as residual activity at 10 uM relative to control
[15] = target: Glycogen synthase kinase-3 beta (Homo sapiens) (UniProt P49841); test: Inhibition of human GSK3beta assessed as residual activity at 1 uM relative to control
[16] = target: Cyclin-dependent kinase 1/cyclin B1 (Homo sapiens) (UniProt P06493+P14635); test: Inhibition of CDK1/CycB1 (unknown origin) assessed as residual activity at 10 uM relative to control; type: protein-complex assay
Cyclin-dependent kinase 1/cyclin B1 (Homo sapiens), sequence (P06493 whole entry, looked up): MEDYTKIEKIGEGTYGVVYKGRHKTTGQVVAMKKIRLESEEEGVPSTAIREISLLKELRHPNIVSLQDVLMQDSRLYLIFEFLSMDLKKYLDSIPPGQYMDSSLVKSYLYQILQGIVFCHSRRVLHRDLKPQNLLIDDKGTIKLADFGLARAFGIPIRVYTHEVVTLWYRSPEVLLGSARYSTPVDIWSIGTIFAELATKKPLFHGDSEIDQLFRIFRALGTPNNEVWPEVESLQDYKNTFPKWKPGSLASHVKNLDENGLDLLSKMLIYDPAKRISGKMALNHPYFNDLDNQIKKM
Cyclin-dependent kinase 1/cyclin B1 (Homo sapiens), sequence (P14635 whole entry, looked up): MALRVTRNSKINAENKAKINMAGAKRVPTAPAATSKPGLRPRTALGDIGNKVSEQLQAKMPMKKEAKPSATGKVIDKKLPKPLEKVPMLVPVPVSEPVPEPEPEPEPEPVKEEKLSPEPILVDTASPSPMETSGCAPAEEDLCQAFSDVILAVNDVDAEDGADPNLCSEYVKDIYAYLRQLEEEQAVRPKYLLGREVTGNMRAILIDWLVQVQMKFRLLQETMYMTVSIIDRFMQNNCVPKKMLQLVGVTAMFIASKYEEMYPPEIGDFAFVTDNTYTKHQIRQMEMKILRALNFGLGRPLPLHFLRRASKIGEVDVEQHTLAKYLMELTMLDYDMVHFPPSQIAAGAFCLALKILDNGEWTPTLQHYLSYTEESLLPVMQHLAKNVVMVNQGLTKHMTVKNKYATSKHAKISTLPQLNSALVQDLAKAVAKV

[17] = target: Serine/threonine-protein kinase Nek2 (Homo sapiens) (UniProt P51955); test: Inhibition of human NEK2 assessed as residual activity at 1 uM relative to control
[18] = target: Epidermal growth factor receptor (Homo sapiens) (UniProt P00533); test: Inhibition of EGF-R (unknown origin) assessed as residual activity at 10 uM relative to control
[19] = target: Mitogen-activated protein kinase 11 (Homo sapiens) (UniProt Q15759); test: Inhibition of human SAPK2beta assessed as residual activity at 1 uM relative to control
[20] = target: LIM domain kinase 1 (Homo sapiens) (UniProt P53667); test: Inhibition of human LIMK1 assessed as residual activity at 1 uM relative to control
[21] = Antiproliferative activity against human NCI-ADR-RES cells after 3 days by sulforhodamine B assay; type: functional; settings: 72 h; method in brief: as §1
[22] = target: Tyrosine-protein kinase JAK3 (Homo sapiens) (UniProt P52333); test: Inhibition of human JAK3 assessed as residual activity at 1 uM relative to control
[23] = target: T1, Casein kinase II (Homo sapiens); test: Inhibition of CK2 in human PANC1 cells assessed as reduction of Akt phosphorylation at S473 at 0.25 to 8 uM after 2 hrs by Western blot analysis; type: cell-based; settings: PANC-1
Method in brief: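 Panc1 cells were cultured in DMEM with 10% heat-inactivated FBS and penicillin/streptomycin at 37 °C and 5% CO2. Cells were treated with a range of concentrations for 2 h, with Ly294002 as positive control. Urea-buffer lysates (20–40 µg protein) were separated on 10% SDS–PAGE and probed for pAkt (S473) and β-actin. Detection was by ECL.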

[24] = target: T2, Serine/threonine-protein kinase Chk1 (Homo sapiens) (UniProt O14757); test: Inhibition of CHK1 (unknown origin) assessed as residual activity at 10 uM relative to control
T2 sequence (whole entry): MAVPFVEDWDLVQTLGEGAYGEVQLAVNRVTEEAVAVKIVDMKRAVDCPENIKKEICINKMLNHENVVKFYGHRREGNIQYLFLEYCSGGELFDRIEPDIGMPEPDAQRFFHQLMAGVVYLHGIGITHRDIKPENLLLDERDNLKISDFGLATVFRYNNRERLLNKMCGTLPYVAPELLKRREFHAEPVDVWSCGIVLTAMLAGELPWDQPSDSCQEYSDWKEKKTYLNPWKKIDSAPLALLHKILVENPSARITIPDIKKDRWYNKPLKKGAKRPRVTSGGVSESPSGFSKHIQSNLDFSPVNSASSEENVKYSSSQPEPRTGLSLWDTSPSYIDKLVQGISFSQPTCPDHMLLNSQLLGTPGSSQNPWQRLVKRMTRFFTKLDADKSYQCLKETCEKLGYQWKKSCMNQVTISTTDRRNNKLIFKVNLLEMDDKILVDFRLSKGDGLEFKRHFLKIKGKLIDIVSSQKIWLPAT

Activity [1]: 89% | Activity [2]: 78% | Activity [3]: 68% | Activity [4]: 92% | Activity [5]: 99% | Activity [6]: 73% | Activity [7]: 65% | Activity [8]: 97% | Activity [9]: 95% | Activity [10]: 122% | Activity [11]: 93% | Activity [12]: 73% | TIME [13]: 0.5 h | Activity [14]: 107% | Activity [15]: 63% | Activity [16]: 89% | Activity [17]: 101% | Activity [18]: 95% | Activity [19]: 147% | Activity [20]: 80% | Activity [22]: 85% | inhibition [23]: Active | Activity [24]: 99%
Structure (SMILES): O=C1Nc2ncccc2/C1=C1/Nc2ncccc2C1=O
GI50 (LOX IMVI): 338 nM | GI50 [21]: 1390 nM
